In brackets after ≈: the same amount, converted by molar mass. Activity calls are given as the source filed them. The calls are words filed in the database; no cut-off is given here.
Legend:
Type in all cases: functional
Bacillus subtilis [1] = assay: Antibacterial activity Bacillus subtilis NCIM 2250 at 100 ug/disc by agar-well diffusion assay; conditions: for zone of inhibition at 100 µg/disc: read-out: DIZ
Outline: (§1)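 Agar-well diffusion screen against standard strains. Zone of inhibition is the read-out. Chloramphenicol, nystatin and ravuconazole were run as positive controls.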

Aspergillus niger [2] = assay: Antifungal activity Aspergillus niger NCIM 545 at 100 ug/disc by agar-well diffusion assay; conditions: for zone of inhibition at 100 µg/disc: read-out: DIZ; outline: as §1
Bacillus subtilis [3] = assay: Antibacterial activity Bacillus subtilis NCIM 2250 after 24 hrs by NCCLS method
Outline: (§2)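 Broth microdilution MIC per NCCLS. Compounds dissolved in DMSO, serially diluted in growth medium, incubated at 37 °C. Read at 24 h for bacteria and 24–72 h for fungi. MIC90 taken as the first well with about 90% growth reduction relative to the drug-free well.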

Staphylococcus aureus [4] = assay: Antibacterial activity Staphylococcus aureus NCIM 2079 at 100 ug/disc by agar-well diffusion assay; conditions: for zone of inhibition at 100 µg/disc: read-out: DIZ; outline: as §1
Pseudomonas aeruginosa [5] = assay: Antibacterial activity Pseudomonas aeruginosa NCIM 2036 at 100 ug/disc by agar-well diffusion assay; conditions: for zone of inhibition at 100 µg/disc: read-out: DIZ; outline: as §1
Staphylococcus aureus [6] = assay: Antibacterial activity Staphylococcus aureus NCIM 2079 after 24 hrs by NCCLS method; outline: as §2
Aspergillus niger [7] = assay: Antifungal activity Aspergillus niger NCIM 545 after 24 to 72 hrs by NCCLS method; outline: as §2
Escherichia coli [8] = assay: Antibacterial activity Escherichia coli NCIM 2109 at 100 ug/disc by agar-well diffusion assay; conditions: for zone of inhibition at 100 µg/disc: read-out: DIZ; outline: as §1
Candida albicans [9] = assay: Antifungal activity Candida albicans NCIM 3471 after 24 to 72 hrs by NCCLS method; outline: as §2
Pseudomonas aeruginosa [10] = assay: Antibacterial activity Pseudomonas aeruginosa NCIM 2036 after 24 hrs by NCCLS method; outline: as §2
Candida albicans [11] = assay: Antifungal activity Candida albicans NCIM 3471 at 100 ug/disc by agar-well diffusion assay; conditions: for zone of inhibition at 100 µg/disc: read-out: DIZ; outline: as §1
Escherichia coli [12] = assay: Antibacterial activity Escherichia coli NCIM 2109 after 24 hrs by NCCLS method; outline: as §2

Row | Compound | diameter of the inhibition zone (DIZ) (Bacillus subtilis [1]) | zone of inhibition at 100 µg/disc (Aspergillus niger [2]) [mm] | MIC (Bacillus subtilis [3]) | diameter of the inhibition zone (DIZ) (Pseudomonas aeruginosa [5]) | MIC (Aspergillus niger [7]) | zone of inhibition at 100 µg/disc (Escherichia coli [8]) [mm] | MIC (Candida albicans [9]) | MIC (Pseudomonas aeruginosa [10]) | diameter of the inhibition zone (DIZ) (Candida albicans [11]) | MIC (Escherichia coli [12]; NCIM 2109, 24 h) [µg/mL] | zone of inhibition at 100 µg/disc (Bacillus subtilis [1]) [mm] | MIC (Bacillus subtilis [3]; NCIM 2250, 24 h) [µg/mL] | zone of inhibition at 100 µg/disc (Staphylococcus aureus [4]) [mm] | zone of inhibition at 100 µg/disc (Pseudomonas aeruginosa [5]) [mm] | MIC (Staphylococcus aureus [6]; NCIM 2079, 24 h) [µg/mL] | diameter of the inhibition zone (DIZ) (Escherichia coli [8]) | MIC (Pseudomonas aeruginosa [10]; NCIM 2036, 24 h) [µg/mL] | zone of inhibition at 100 µg/disc (Candida albicans [11]) [mm] | MIC (Escherichia coli [12]) | further results
1 | O=[N+]([O-])c1ccc(-c2csc(N/N=C(/Cn3cncn3)c3ccc(F)cc3)n2)cc1 | inactive | 9.44 | inactive | inactive | > 64 µg/mL | 10.9 | inactive | inactive | inactive | > 64 |  |  |  |  |  |  |  |  |  | diameter of the inhibition zone (DIZ) (Staphylococcus aureus [4]): inactive; MIC (Staphylococcus aureus [6]): inactive
2 | Fc1ccc(-c2csc(N/N=C(/Cn3cncn3)c3cc(C(F)(F)F)cc(C(F)(F)F)c3)n2)cc1 |  | 17.3 |  |  | 32 µg/mL (≈ 62.2 µM) |  | > 64 µg/mL |  |  |  | 9.77 | > 64 | 21.2 | 22.9 | 64 (≈ 124 µM) | inactive | 16 (≈ 31.1 µM) | 19.4 | inactive | 
3 | Clc1ccc(/C(Cn2cncn2)=N\Nc2nc(-c3ccc(Br)cc3)cs2)cc1 | inactive | 18.6 | inactive |  | 64 µg/mL (≈ 135 µM) |  | inactive |  | inactive |  |  |  | 19.1 | 23.9 | 64 (≈ 135 µM) | inactive | 32 (≈ 67.5 µM) |  | inactive | 
4 | O=[N+]([O-])c1ccc(/C(Cn2cncn2)=N\Nc2nc(-c3ccc(Cl)cc3)cs2)cc1 |  |  |  | inactive | inactive |  | inactive | inactive | inactive |  | 15.8 | 64 (≈ 145 µM) | 14.2 |  | > 64 | inactive |  |  | inactive | diameter of the inhibition zone (DIZ) (Aspergillus niger [2]): inactive
5 | NYSTATIN |  |  |  |  | 16 µg/mL |  | 16 µg/mL |  |  |  |  |  |  |  |  |  |  |  |  | inhibition zone (IZ) (Aspergillus niger [2]): 21.6 mm; inhibition zone (IZ) (Candida albicans [11]): 23.3 mm
6 | O=[N+]([O-])c1ccc(/C(Cn2cncn2)=N\Nc2nc(-c3ccc(Br)cc3)cs2)cc1 | inactive |  | inactive |  | inactive | 11 | inactive |  | inactive | > 64 |  |  |  | 19.8 |  |  | 64 (≈ 132 µM) |  |  | diameter of the inhibition zone (DIZ) (Aspergillus niger [2]): inactive; diameter of the inhibition zone (DIZ) (Staphylococcus aureus [4]): inactive; MIC (Staphylococcus aureus [6]): inactive
7 | Fc1ccc(-c2csc(N/N=C(/Cn3cncn3)c3ccc(Br)cc3)n2)cc1 |  | 11.9 |  | inactive | > 64 µg/mL |  | 64 µg/mL (≈ 140 µM) | inactive |  |  | 20.3 | 32 (≈ 70 µM) | 15.5 |  | 64 (≈ 140 µM) | inactive |  | 14.4 | inactive | 
8 | Fc1ccc(/C(Cn2cncn2)=N\Nc2nc(-c3ccc(F)cc3)cs2)cc1 |  | 20.4 |  |  | 16 µg/mL (≈ 40.4 µM) | 21.5 | 64 µg/mL (≈ 161 µM) |  |  | 32 (≈ 80.7 µM) | 24.4 | 32 (≈ 80.7 µM) | 16.1 | 24.1 | 64 (≈ 161 µM) |  | 32 (≈ 80.7 µM) | 16.3 |  | 
9 | O=C(O)c1cn(C2CC2)c2cc(N3CCNCC3)c(F)cc2c1=O [CIPROFLOXACIN] |  |  |  |  |  | 26.2 |  |  |  |  | 26.7 | 16 (≈ 48.3 µM) | 28.4 | 30.9 |  |  | 16 (≈ 48.3 µM) |  |  | 

Source: ChEMBL document CHEMBL2040750, “Hybrids of ravuconazole: synthesis and biological evaluation” (2012)
